In ChEMBL document CHEMBL3856286, “Halogenated naphthochalcones and structurally related naphthopyrazolines with antitumor activity” (Bioorg Med Chem Lett, 2016):
Active and inactive are the calls of the source. The calls are words filed in the database; no cut-off is given here.

Columns and labels:
[1] = Cell cycle arrest in human HT-29 cells assessed as accumulation in G2/M phase at 15 uM after 24 hrs by propidium iodide staining based flow cytometry; format: functional
How it was run: (§1)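 HT-29 colon carcinoma cells treated 24 h with 15 µM compound or DMSO (control); propidium iodide staining, flow cytometry for cell-cycle phase distribution and sub-G1 fraction. Means ± SD of three independent experiments.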

HCT-116 = assay: (§2) Growth inhibition of human HCT116 cells after 72 hrs by MTT assay; format: functional, cell-based
[2] = as §2; format: functional, cell-based; details: HCT-116, 72 h
Sus scrofa = organism: Sus scrofa; assay: Inhibition of pig brain tubulin polymerization at 5 uM measured every 20 sec for 2 hrs by turbidimetric method
[3] = biological target: T1, Broad substrate specificity ATP-binding cassette transporter ABCG2 (Homo sapiens, UniProt Q9UNQ0); assay: Inhibition of BCRP in human MCF7/Topo cells assessed as mitoxantrone accumulation preincubated for 10 mins followed by mitoxantrone addition measured after 30 mins by fluorescence assay; format: cell-based
T1 sequence (Q9UNQ0 whole entry): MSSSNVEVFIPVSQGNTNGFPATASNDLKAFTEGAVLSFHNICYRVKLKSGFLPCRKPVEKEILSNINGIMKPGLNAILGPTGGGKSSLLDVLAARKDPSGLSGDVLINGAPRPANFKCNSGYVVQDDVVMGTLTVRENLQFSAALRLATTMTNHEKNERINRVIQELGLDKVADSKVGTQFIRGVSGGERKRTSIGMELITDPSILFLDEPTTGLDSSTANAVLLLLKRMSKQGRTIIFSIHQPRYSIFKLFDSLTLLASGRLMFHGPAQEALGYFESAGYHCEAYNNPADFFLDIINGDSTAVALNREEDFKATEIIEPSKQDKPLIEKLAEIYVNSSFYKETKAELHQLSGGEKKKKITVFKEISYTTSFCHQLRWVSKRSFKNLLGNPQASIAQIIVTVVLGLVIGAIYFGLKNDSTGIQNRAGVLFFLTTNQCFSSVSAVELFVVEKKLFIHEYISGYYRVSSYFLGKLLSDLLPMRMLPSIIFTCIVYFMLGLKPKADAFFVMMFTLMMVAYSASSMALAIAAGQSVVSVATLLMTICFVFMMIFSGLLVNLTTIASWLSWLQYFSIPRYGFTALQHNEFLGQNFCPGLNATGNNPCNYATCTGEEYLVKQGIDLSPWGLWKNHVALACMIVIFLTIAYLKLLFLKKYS
How it was run: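 MCF-7/Topo breast cancer cells (BCRP-overexpressing) exposed to compounds at 0–100 µM, or fumitremorgin C 0.1–100 µM as reference inhibitor, for 30 min with mitoxantrone as fluorescent BCRP substrate. Mitoxantrone fluorescence taken as measure of inhibition; IC50 from dose–response curves; mean ± SD of three independent experiments.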

[4] = Cell cycle arrest in human HT-29 cells assessed as decrease in G1 phase at 15 uM after 24 hrs by propidium iodide staining based flow cytometry; format: functional; how it was run: as §1
KB-V1/Vbl = assay: (§3) Growth inhibition of human KB-V1/Vbl cells after 72 hrs by MTT assay; format: functional
[5] = as §3; format: functional
MCF7/Topo = assay: (§4) Growth inhibition of human MCF7/Topo cells after 72 hrs by MTT assay; format: functional, cell-based
[6] = as §4; format: functional, cell-based
PANC-1 = assay: (§5) Growth inhibition of human PANC1 cells after 72 hrs by MTT assay; format: functional, cell-based
[7] = as §5; format: functional, cell-based; details: PANC-1, 72 h
[8] = biological target: ATP-dependent translocase ABCB1 (Homo sapiens, UniProt P08183); assay: Inhibition of P-gp in human KB-V1/Vbl cells assessed as calcein-AM accumulation preincubated for 15 mins followed by calcein-AM addition measured after 15 mins by fluorescence assay; format: cell-based
HT-29 = assay: (§6) Growth inhibition of human HT-29 cells after 72 hrs by MTT assay; format: functional, cell-based
[9] = as §6; format: functional, cell-based; details: HT-29, 72 h
[10] = (§7) Growth inhibition of human 518A2 cells after 72 hrs by MTT assay; format: functional, cell-based; details: 518A2, 72 h
518A2 [11] = assay: as §7; format: functional, cell-based
518A2 [12] = assay: Inhibition of tubulin polymerization in human 518A2 cells assessed as increase in detergent soluble tubulin heterodimers at 5 to 50 uM after 4 hrs by Western blot analysis; format: cell-based
How it was run: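 518A2 melanoma cells treated 4 h with a range of concentrations; detergent-insoluble (polymeric tubulin) lysate fraction separated by centrifugation, run on SDS–PAGE, immunoblotted for alpha-tubulin (55 kDa); densitometry from at least two independent experiments (mean ± SD).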

518A2 [13] = assay: Induction of apoptosis in human 518A2 cells assessed as DNA ladder formation at 50 uM after 24 hrs by ethidium bromide staining based agarose gel electrophoresis; format: functional, cell-based
518A2 [14] = assay: Binding affinity to tubulin in human 518A2 cells assessed as effect on F-actin cytoskeleton by measuring increase in stress fibres at 10 uM after 24 hrs by phalloidin 488/DAPI staining based fluorescence microscopic analysis; format: cell-based
How it was run: (§8)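 518A2 melanoma cells treated 24 h at 10 µM or 5 µM; F-actin fluorescently stained and cytoskeletal organisation, including stress-fibre formation, compared with untreated controls by fluorescence microscopy.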

518A2 [15] = assay: Induction of apoptosis in human 518A2 cells assessed as DNA fragmentation at 25 uM after 24 hrs by TUNEL based flow cytometry; format: functional, cell-based
How it was run: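 518A2 melanoma cells treated 24 h; DNA fragmentation detected by TUNEL labelling and quantified by flow cytometry against untreated controls.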

P-gp (ABCB1) = P-gp (ABCB1) (Homo sapiens, UniProt P08183); assay: Potency index, ratio of verapamil IC50 to compound IC50 for P-gp in human KB-V1/Vbl cells; format: cell-based; details: read-out: Ratio IC50
518A2 [16] = assay: Binding affinity to tubulin in human 518A2 cells assessed as effect on F-actin cytoskeleton by measuring increase in stress fibres at 5 uM after 24 hrs by phalloidin 488/DAPI staining based fluorescence microscopic analysis; format: cell-based; how it was run: as §8

P-gp (ABCB1), sequence (P08183 whole entry): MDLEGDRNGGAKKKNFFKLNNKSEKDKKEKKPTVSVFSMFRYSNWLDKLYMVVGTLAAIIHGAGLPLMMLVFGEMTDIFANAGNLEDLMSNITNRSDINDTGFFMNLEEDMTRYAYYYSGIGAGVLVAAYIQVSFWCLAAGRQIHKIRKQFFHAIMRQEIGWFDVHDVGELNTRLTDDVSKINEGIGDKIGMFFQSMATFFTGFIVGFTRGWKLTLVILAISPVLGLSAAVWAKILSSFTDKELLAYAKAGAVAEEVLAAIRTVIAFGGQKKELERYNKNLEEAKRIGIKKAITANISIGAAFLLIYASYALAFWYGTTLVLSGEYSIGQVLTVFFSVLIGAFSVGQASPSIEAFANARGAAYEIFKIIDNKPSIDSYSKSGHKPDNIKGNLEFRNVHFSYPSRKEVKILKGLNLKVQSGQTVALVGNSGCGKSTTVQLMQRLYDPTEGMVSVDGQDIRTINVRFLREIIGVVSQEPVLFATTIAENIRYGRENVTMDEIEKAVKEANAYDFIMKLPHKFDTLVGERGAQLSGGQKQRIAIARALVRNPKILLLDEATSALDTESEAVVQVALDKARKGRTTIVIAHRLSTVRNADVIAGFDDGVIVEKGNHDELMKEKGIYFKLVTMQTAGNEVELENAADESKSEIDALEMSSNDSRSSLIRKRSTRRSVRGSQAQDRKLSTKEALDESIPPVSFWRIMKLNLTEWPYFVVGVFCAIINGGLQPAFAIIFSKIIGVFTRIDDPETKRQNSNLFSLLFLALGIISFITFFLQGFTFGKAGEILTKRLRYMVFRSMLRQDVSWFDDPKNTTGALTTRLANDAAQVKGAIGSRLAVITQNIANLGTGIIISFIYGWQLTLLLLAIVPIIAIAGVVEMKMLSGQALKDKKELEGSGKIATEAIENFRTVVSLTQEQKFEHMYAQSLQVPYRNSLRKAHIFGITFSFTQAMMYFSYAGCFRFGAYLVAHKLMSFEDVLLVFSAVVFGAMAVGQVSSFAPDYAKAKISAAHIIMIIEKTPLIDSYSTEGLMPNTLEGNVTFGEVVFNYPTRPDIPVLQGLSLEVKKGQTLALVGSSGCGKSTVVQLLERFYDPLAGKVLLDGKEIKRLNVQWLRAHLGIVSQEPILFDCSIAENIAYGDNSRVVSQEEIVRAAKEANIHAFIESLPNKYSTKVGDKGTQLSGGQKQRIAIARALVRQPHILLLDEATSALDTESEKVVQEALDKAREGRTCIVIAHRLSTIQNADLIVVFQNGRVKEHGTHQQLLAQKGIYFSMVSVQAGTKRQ
ATP-dependent translocase ABCB1, sequence (P08183 whole entry): as above

Compound | inhibition (Sus scrofa) | IC50 [8] | Activity [1] | growth inhibition (GI) (HCT-116) | IC50 [2] | IC50 [3] | Activity [4] | growth inhibition (GI) (KB-V1/Vbl) | IC50 [5] | growth inhibition (GI) (MCF7/Topo) | IC50 [6] | growth inhibition (GI) (PANC-1) | IC50 [7] | growth inhibition (GI) (HT-29) | IC50 [9] | IC50 [10] | growth inhibition (GI) (518A2 [11]) | inhibition (518A2 [12]) | selectivity ratio (P-gp (ABCB1)) | further results
COc1cc(/C=C/C(=O)c2ccc3ccccc3c2)cc(I)c1OC | Active | > 500 µM | Active | Dose-dependent effect | 14.4 µM | 7.8 µM | Active | Dose-dependent effect | 16.5 µM | Dose-dependent effect | 1.3 µM | Dose-dependent effect | 10.4 µM | Dose-dependent effect | 13.3 µM | 18.1 µM | Dose-dependent effect | Active |  | 
COc1ccc2c3c([nH]c2c1)[C@H](C=C(C)C)N1C(=O)[C@@H]2CCCN2C(=O)[C@@H]1C3 [FUMITREMORGIN] |  |  |  |  |  | 0.96 µM |  |  |  |  |  |  |  |  |  |  |  |  |  | 
COc1cc(/C=C/C(=O)c2ccc3ccccc3c2)cc(Cl)c1OC | Active | > 500 µM | Active | Dose-dependent effect | 12.9 µM | 8.7 µM | Active | Dose-dependent effect | 13.1 µM | Dose-dependent effect | 1.5 µM | Dose-dependent effect | 10.3 µM | Dose-dependent effect | 23.9 µM | 16.4 µM | Dose-dependent effect | Active |  | Activity (518A2 [13]): Active; Activity (518A2 [14]): Active; Activity (518A2 [15]): Active
COc1cc(C2CC(c3ccc4ccccc4c3)=NN2C(C)=O)cc(I)c1OC (configuration not stated) | Active | 16.3 µM | Active | Dose-dependent effect | 1.6 µM | 7.1 µM | Active | Dose-dependent effect | 1.9 µM | Dose-dependent effect | 2.5 µM | Dose-dependent effect | 1.1 µM | Dose-dependent effect | 2.3 µM | 3.8 µM | Dose-dependent effect | Active | 4 to 5 | 
COc1cc(C2CC(c3ccc4ccccc4c3)=NN2C(C)=O)cc(Cl)c1OC (configuration not stated) | Active | 12.1 µM | Active | Dose-dependent effect | 3.8 µM | 7.4 µM | Active | Dose-dependent effect | 4.7 µM | Dose-dependent effect | 2.1 µM | Dose-dependent effect | 3.1 µM | Dose-dependent effect | 3.5 µM | 4.6 µM | Dose-dependent effect | Active | 4 to 5 | Activity (518A2 [16]): Active
COc1cc(C2CC(c3ccc4ccccc4c3)=NN2C(C)=O)cc(Br)c1OC (configuration not stated) |  | 12.6 µM | Active | Dose-dependent effect | 2.7 µM | 8.9 µM | Active | Dose-dependent effect | 2.2 µM | Dose-dependent effect | 2.6 µM | Dose-dependent effect | 1.5 µM | Dose-dependent effect | 2.5 µM | 3.8 µM | Dose-dependent effect |  | 4 to 5 | 

More lines, main results first:

inhibition (Sus scrofa) | IC50 [8] | Compound | Activity [1] | growth inhibition (GI) (HCT-116) | IC50 [2] | IC50 [3] | Activity [4] | growth inhibition (GI) (KB-V1/Vbl) | IC50 [5] | growth inhibition (GI) (MCF7/Topo) | IC50 [6] | growth inhibition (GI) (PANC-1) | IC50 [7] | growth inhibition (GI) (HT-29) | IC50 [9] | IC50 [10] | growth inhibition (GI) (518A2 [11]) | inhibition (518A2 [12]) | selectivity ratio (P-gp (ABCB1)) | further results
 | > 500 µM | COc1cc(/C=C/C(=O)c2ccc3ccccc3c2)cc(Br)c1OC | Active | Dose-dependent effect | 11.2 µM | 4.9 µM | Active | Dose-dependent effect | 10.5 µM | Dose-dependent effect | 2.3 µM | Dose-dependent effect | 9.3 µM | Dose-dependent effect | 22.8 µM | 20.2 µM | Dose-dependent effect |  |  | 
 | 13 µM | COc1cc(/C=C/C(=O)c2ccc3ccccc3c2)cc(OC)c1OC | Active | Dose-dependent effect | 13.7 µM | 2.4 µM | Active | Dose-dependent effect | 13.9 µM | Dose-dependent effect | 5.6 µM | Dose-dependent effect | 13.3 µM | Dose-dependent effect | 28.1 µM | 22.9 µM | Dose-dependent effect |  | 4 to 5 | Activity (518A2 [13]): Active; Activity (518A2 [14]): Active; Activity (518A2 [15]): Active
